Assay results from different studies.
Lines come from different studies, so protocols differ.
Effect on: cell growth or viability

SMILES	cell line	assay	setting	IC50
COc1ccccc1Cn1nc(-c2ccc(CO)o2)c2ccccc21	HuCCT-1	ATP luminescence	–	> 46 µM
O=c1[nH]cc(F)c(=O)[nH]1	HaCaT	SRB	–	0.05 µg/mL
CCCn1cnc2ccc(-c3ccc(NC(=O)CNC(C)C)nc3)cc2c1=O	HCC827	CCK-8	72 h	> 10 µM
COc1cccc(N=C2SCC(=O)N2c2nnc(-c3ccc(C(F)(F)F)cc3N=C3SCC(=O)N3c3cccc(OC)c3)s2)c1	WI-38	MTT	–	82.1 µM
COc1ccc(N=Nc2c(N)nn3c(-c4ccc(C)cc4)cc(-c4ccc(OCc5ccccc5)cc4)nc23)cc1	WI-38	MTT	48 h	47 µM
O=P1(c2ccccc2)CCCCC1	HaCaT	MTT	72 h	> 100 µM
COc1cc(Cn2nc(-c3ccc(CO)o3)c3ccccc32)ccn1	HuCCT-1	ATP luminescence	–	> 46 µM
CCCCC(=O)Nc1ccc(-c2ccc3ncn(CCF)c(=O)c3c2)cn1	HCC827	CCK-8	72 h	0.36 µM
CC(C)[C@@H]1NC(=O)[C@H](Cc2c[nH]cn2)NC1=O	ASPC1	SRB	–	> 15 µM
CCCCCC(=O)Nc1ccc(-c2ccc3ncn(CCC)c(=O)c3c2)cn1	HCC827	CCK-8	72 h	0.16 µM
OCc1ccc(-c2nn(Cc3cccnc3)c3ccccc23)o1	HuCCT-1	ATP luminescence	–	> 46 µM
O=C1CS/C(=N\c2cc(C(F)(F)F)ccc2-c2nnc(N3C(=O)CS/C3=N\c3ccc(F)c(O)c3)s2)N1c1ccc(F)c(O)c1	WI-38	MTT	–	20.3 µM
O=C(Nc1ccc(-c2ccc3ncn(Cc4ccccc4)c(=O)c3c2)cn1)c1ccc(F)cc1	HCC827	CCK-8	72 h	> 10 µM
C=CC(C)(C)c1[nH]cnc1/C=C1/NC(=O)[C@H](C(C)C)NC1=O	ASPC1	SRB	–	> 15 µM
CCCCn1cnc2ccc(-c3ccc(NC(=O)Nc4ccccc4)nc3)cc2c1=O	HCC827	CCK-8	72 h	0.98 µM
O=C1CS/C(=N\c2cc(C(F)(F)F)ccc2-c2nnc(N3C(=O)CS/C3=N\c3cc(O)cc(Br)c3)s2)N1c1cc(O)cc(Br)c1	WI-38	MTT	–	71.1 µM
CCCCn1cnc2ccc(-c3ccc(NC(=O)Nc4ccc(C)cc4)nc3)cc2c1=O	HCC827	CCK-8	72 h	9.15 µM
COc1cccc(Cn2nc(-c3ccc(CO)o3)c3ccccc32)c1	HuCCT-1	ATP luminescence	–	> 46 µM
Cc1nc(Nc2ncc(C(=O)Nc3c(C)cccc3Cl)s2)cc(N2CC[C@H](O)C2)n1	OCI-LY19	ATP luminescence	72 h	> 10 µM
